The source of these data is ChEMBL document CHEMBL1137803, “A novel anti-HIV macrocyclic peptide from Palicourea condensata” (J Nat Prod, 2001).

Molecules are shown by their SMILES. Where a SMILES comes first, the peptide text is derived from it. Bridges are numbered along the chain shown (N, C = ends).

This assay concerns Human immunodeficiency virus 1. As to the kind of experiment: Antiviral activity against HIV1 RF infected in human CEM-SS cells assessed as inhibition of virus induced cytopathic effect by XTT assay. The class given is functional, organism-based. Particulars: Human immunodeficiency virus 1, RF. The essentials:
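HIV-1RF infection of CEM-SS, a human T-lymphoblastoid cell line, in vitro; inhibition of virus-induced cytopathic effects read out and reported as EC50 in µM.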

Broadly, the EC50 is the concentration giving half of the maximal effect. As to `CC[C@H](C)[C@@H]1NC(=O)[C@@H]2CSSC[C@@H]3NC(=O)[C@H](C(C)C)NC(=O)[C@H](CCCCN)NC(=O)[C@H](CC(N)=O)NC(=O)[C@H](CCCCN)NC(=O)[C@@H]4CSSC[C@H](NC(=O)[C@H](CO)NC(=O)[C@H](CCC(=O)O)NC(=O)CNC(=O)[C@H](CSSC[C@H](NC(=O)CNC(=O)[C@H](CC(C)C)NC(=O)[C@H](CC(C)C)NC(=O)[C@H]([C@@H](C)O)NC(=O)[C@H](CO)NC1=O)C(=O)N[C@@H](CO)C(=O)N4)NC(=O)[C@@H]1CCCN1C(=O)[C@H]([C@@H](C)CC)NC(=O)[C@H](C(C)C)NC(=O)CNC(=O)[C@H](CC(N)=O)NC(=O)[C@H](CCCNC(=N)N)NC(=O)[C@H](Cc1ccc(O)cc1)NC3=O)C(=O)N[C@@H](C(C)C)C(=O)N[C@@H](Cc1ccccc1)C(=O)N[C@@H]([C@@H](C)CC)C(=O)N1CCC[C@H]1C(=O)N2` [CIRCULIN B] (cyclo(CGESCVFIPCISTLLGCSCKNKVCYRNGVIP); disulfide 1-17, 5-19, 10-24), the EC50 is 0.05 µM.
Then `CC[C@H](C)[C@@H]1NC(=O)[C@H](CCCCN)NC(=O)[C@H](CC(=O)O)NC(=O)[C@H](Cc2cnc[nH]2)NC(=O)[C@H](Cc2ccc(O)cc2)NC(=O)[C@@H]2CSSC[C@@H]3NC(=O)[C@@H]4CCCN4C(=O)[C@H]([C@@H](C)CC)NC(=O)[C@H](Cc4c[nH]c5ccccc45)NC(=O)[C@H](C(C)C)NC(=O)[C@@H]4CSSC[C@H](NC(=O)[C@H](CCCCN)NC(=O)[C@H](CSSC[C@H](NC(=O)[C@@H]5CCCN5C1=O)C(=O)NCC(=O)N[C@@H](CCC(=O)O)C(=O)N[C@@H](CO)C(=O)N4)NC(=O)[C@H](CC(N)=O)NC(=O)[C@H](Cc1ccccc1)NC(=O)[C@H](C(C)C)NC(=O)[C@H](CO)NC(=O)[C@H]([C@@H](C)O)NC(=O)[C@H](CC(C)C)NC3=O)C(=O)N[C@@H](CCC(=O)O)C(=O)N[C@@H](CC(N)=O)C(=O)N[C@@H](CCCCN)C(=O)N[C@@H](C(C)C)C(=O)N2` [CIRCULIN E] (cyclo(CENKVCYHDKIPCGESCVWIPCLTSVFNCK); disulfide 1-17, 6-22, 13-29), with 0.05 µM; and `CC(C)C[C@@H]1NC(=O)[C@H](C(C)C)NC(=O)[C@H](Cc2ccc(O)cc2)NC(=O)[C@@H]2CSSC[C@@H]3NC(=O)[C@H]([C@@H](C)O)NC(=O)[C@@H]4CSSC[C@H](NC(=O)[C@H](C)NC(=O)[C@H]([C@@H](C)O)NC(=O)CNC(=O)[C@H](CC(N)=O)NC(=O)[C@H](CCCCN)NC(=O)[C@H](Cc5ccccc5)NC(=O)[C@H](CSSC[C@H](NC(=O)[C@@H]5CCCN5C1=O)C(=O)N[C@@H](Cc1ccccc1)C(=O)N[C@@H]([C@@H](C)O)C(=O)N[C@@H](C(C)C)C(=O)NCC(=O)N4)NC(=O)[C@H](CCC(N)=O)NC(=O)[C@H](CO)NC(=O)[C@H](CO)NC(=O)[C@H]([C@@H](C)O)NC3=O)C(=O)NCC(=O)N[C@@H](CCC(=O)O)C(=O)N[C@@H](CO)C(=O)N2` [CYCLOVIOLIN B] (cyclo(ACGESCYVLPCFTVGCTCTSSQCFKNGT); disulfide 2-16, 6-18, 11-23), with 0.05 µM; and `CC[C@H](C)[C@@H]1NC(=O)[C@H](CO)NC(=O)[C@H]([C@@H](C)O)NC(=O)[C@H](Cc2ccc(O)cc2)NC(=O)[C@@H]2CSSC[C@@H]3NC(=O)[C@H](C(C)C)NC(=O)[C@H](CCCCN)NC(=O)[C@H](CC(N)=O)NC(=O)[C@H](CCC(=O)O)NC(=O)[C@@H]4CSSC[C@H](NC(=O)[C@H](CO)NC(=O)[C@H](CCC(=O)O)NC(=O)CNC(=O)[C@H](CSSC[C@H](NC(=O)[C@H](CC(N)=O)NC(=O)[C@H](Cc5ccccc5)NC1=O)C(=O)N[C@@H](CCCCN)C(=O)N4)NC(=O)[C@@H]1CCCN1C(=O)[C@H]([C@@H](C)CC)NC(=O)[C@H](CCCCN)NC(=O)[C@H](CC(=O)O)NC(=O)[C@H](Cc1cnc[nH]1)NC(=O)[C@H](Cc1ccc(O)cc1)NC3=O)C(=O)N[C@@H](C(C)C)C(=O)N[C@@H](Cc1c[nH]c3ccccc13)C(=O)N[C@@H]([C@@H](C)CC)C(=O)N1CCC[C@H]1C(=O)N2` [CIRCULIN D] (cyclo(CENKVCYHDKIPCGESCVWIPCYTSIFNCK); disulfide 1-17, 6-22, 13-29), with 0.05 µM.
The figure for `CC[C@H](C)[C@@H]1NC(=O)[C@H](C)NC(=O)[C@H](C)NC(=O)[C@H](CO)NC(=O)[C@H]([C@@H](C)CC)NC(=O)[C@@H]2CSSC[C@@H]3NC(=O)[C@H](C(C)C)NC(=O)[C@H](CCCCN)NC(=O)[C@H](CC(N)=O)NC(=O)[C@H](CCCCN)NC(=O)[C@@H]4CSSC[C@H](NC(=O)[C@H](CO)NC(=O)[C@H](CCC(=O)O)NC(=O)CNC(=O)[C@H](CSSC[C@H](NC(=O)CNC1=O)C(=O)N[C@@H](CO)C(=O)N4)NC(=O)[C@@H]1CCCN1C(=O)[C@H](Cc1ccccc1)NC(=O)CNC(=O)[C@H](CC(N)=O)NC(=O)[C@H](CCCNC(=N)N)NC(=O)[C@H](Cc1ccc(O)cc1)NC3=O)C(=O)N[C@@H](C(C)C)C(=O)N[C@@H](Cc1ccccc1)C(=O)N[C@@H]([C@@H](C)CC)C(=O)N1CCC[C@H]1C(=O)N2` [CYCLOVIOLIN D] (cyclo(AAIGCSCKNKVCYRNGFPCGESCVFIPCIS); disulfide 5-19, 7-23, 12-28) is 0.05 µM; for `CC[C@H](C)[C@@H]1NC(=O)[C@@H]2CSSC[C@@H]3NC(=O)[C@H](C(C)C)NC(=O)[C@H](CCCCN)NC(=O)[C@H](CC(N)=O)NC(=O)[C@H](CCCCN)NC(=O)[C@@H]4CSSC[C@H](NC(=O)[C@H](CO)NC(=O)[C@H](CCC(=O)O)NC(=O)CNC(=O)[C@H](CSSC[C@H](NC(=O)CNC(=O)[C@H](CC(C)C)NC(=O)[C@H](C)NC(=O)[C@H](C)NC(=O)[C@H](CO)NC1=O)C(=O)N[C@@H](CO)C(=O)N4)NC(=O)[C@@H]1CCCN1C(=O)[C@H]([C@@H](C)CC)NC(=O)CNC(=O)[C@H](CC(N)=O)NC(=O)[C@H](CCCNC(=N)N)NC(=O)[C@H](Cc1ccc(O)cc1)NC3=O)C(=O)N[C@@H](C(C)C)C(=O)N[C@@H](Cc1c[nH]c3ccccc13)C(=O)N[C@@H]([C@@H](C)CC)C(=O)N1CCC[C@H]1C(=O)N2` [CIRCULIN A] (cyclo(AALGCSCKNKVCYRNGIPCGESCVWIPCIS); disulfide 5-19, 7-23, 12-28) it is 0.05 µM; for `CC[C@H](C)[C@@H]1NC(=O)[C@H](C)NC(=O)[C@H](C)NC(=O)[C@H](CO)NC(=O)[C@H]([C@@H](C)CC)NC(=O)[C@@H]2CSSC[C@@H]3NC(=O)[C@H](C(C)C)NC(=O)[C@H](CCCCN)NC(=O)[C@H](CC(N)=O)NC(=O)[C@H](CCCCN)NC(=O)[C@@H]4CSSC[C@H](NC(=O)[C@H](CO)NC(=O)[C@H](CCC(=O)O)NC(=O)CNC(=O)[C@H](CSSC[C@H](NC(=O)CNC1=O)C(=O)N[C@@H](CO)C(=O)N4)NC(=O)[C@@H]1CCCN1C(=O)[C@H]([C@@H](C)CC)NC(=O)[C@H](C)NC(=O)[C@H](CCCNC(=N)N)NC(=O)[C@H](Cc1ccc(O)cc1)NC3=O)C(=O)N[C@@H](C(C)C)C(=O)N[C@@H](Cc1c[nH]c3ccccc13)C(=O)N[C@@H]([C@@H](C)CC)C(=O)N1CCC[C@H]1C(=O)N2` [CIRCULIN F] (cyclo(AAIGCSCKNKVCYRAIPCGESCVWIPCIS); disulfide 5-18, 7-22, 12-27) it is 0.05 µM.
The figure for `CC[C@H](C)[C@@H]1NC(=O)[C@H](C)NC(=O)[C@H](C)NC(=O)[C@H](CO)NC(=O)[C@H]([C@@H](C)CC)NC(=O)[C@@H]2CSSC[C@@H]3NC(=O)[C@H](C(C)C)NC(=O)[C@H](CCCCN)NC(=O)[C@H](CC(N)=O)NC(=O)[C@H](CCCCN)NC(=O)[C@@H]4CSSC[C@H](NC(=O)[C@H](CO)NC(=O)[C@H](CCC(=O)O)NC(=O)CNC(=O)[C@H](CSSC[C@H](NC(=O)CNC1=O)C(=O)N[C@@H](CO)C(=O)N4)NC(=O)[C@@H]1CCCN1C(=O)[C@H]([C@@H](C)CC)NC(=O)[C@H](C(C)C)NC(=O)CNC(=O)[C@H](CC(N)=O)NC(=O)[C@H](CCCNC(=N)N)NC(=O)[C@H](Cc1ccc(O)cc1)NC3=O)C(=O)N[C@@H](C(C)C)C(=O)N[C@@H](Cc1ccccc1)C(=O)N[C@@H]([C@@H](C)CC)C(=O)N1CCC[C@H]1C(=O)N2` [CYCLOVIOLIN A] (cyclo(AAIGCSCKNKVCYRNGVIPCGESCVFIPCIS); disulfide 5-20, 7-24, 12-29) is 0.05 µM.
`CC[C@H](C)[C@@H]1NC(=O)[C@@H]2CSSC[C@@H]3NC(=O)[C@H](C(C)C)NC(=O)[C@H](CCCCN)NC(=O)[C@H](CO)NC(=O)[C@H](CCCCN)NC(=O)[C@@H]4CSSC[C@H](NC(=O)[C@H](CO)NC(=O)[C@H](CCC(=O)O)NC(=O)CNC(=O)[C@H](CSSC[C@H](NC(=O)CNC(=O)[C@H](C)NC(=O)[C@H](C(C)C)NC(=O)[C@H](CO)NC(=O)[C@H]([C@@H](C)O)NC1=O)C(=O)N[C@@H](CO)C(=O)N4)NC(=O)[C@@H]1CCCN1C(=O)[C@H]([C@@H](C)CC)NC(=O)CNC(=O)[C@H](CC(N)=O)NC(=O)[C@H](CCCNC(=N)N)NC(=O)[C@H](Cc1ccc(O)cc1)NC3=O)C(=O)N[C@@H](C(C)C)C(=O)N[C@@H](Cc1ccccc1)C(=O)N[C@@H]([C@@H](C)CC)C(=O)N1CCC[C@H]1C(=O)N2` [CIRCULIN C] (cyclo(AGCSCKSKVCYRNGIPCGESCVFIPCITSV); disulfide 3-17, 5-21, 10-26): the EC50 turned out to be 0.05 µM.
The figure for `CC[C@H](C)[C@@H]1NC(=O)CNC(=O)[C@H](CC(N)=O)NC(=O)[C@H](CCCNC(=N)N)NC(=O)[C@H](Cc2ccc(O)cc2)NC(=O)[C@@H]2CSSC[C@@H]3NC(=O)[C@@H]4CCCN4C(=O)[C@H]([C@@H](C)CC)NC(=O)[C@H](Cc4ccccc4)NC(=O)[C@H](C(C)C)NC(=O)[C@@H]4CSSC[C@H](NC(=O)[C@H](CO)NC(=O)[C@H](CSSC[C@H](NC(=O)[C@@H]5CCCN5C1=O)C(=O)NCC(=O)N[C@@H](CCC(=O)O)C(=O)N[C@@H](CO)C(=O)N4)NC(=O)CNC(=O)[C@H](C)NC(=O)[C@H](C(C)C)NC(=O)[C@H]([C@@H](C)O)NC(=O)[C@H]([C@@H](C)O)NC(=O)[C@H](CC(C)C)NC3=O)C(=O)N[C@@H](CCCCN)C(=O)N[C@@H](CC(N)=O)C(=O)N[C@@H](CCCCN)C(=O)N[C@@H](C(C)C)C(=O)N2` [CYCLOVIOLIN C] (cyclo(AGCSCKNKVCYRNGIPCGESCVFIPCLTTV); disulfide 3-17, 5-21, 10-26) is 0.05 µM.
